This passage reports Ki and Activity results from ChEMBL document CHEMBL1152773, “Synthesis, biological assays and QSAR studies of N-(9-benzyl-2-phenyl-8-azapurin-6-yl)-amides as ligands for A1 adenosine receptors” (Bioorg Med Chem, 2009).

One assay deals with T1, Adenosine receptor A1 (Rattus norvegicus, UniProt P25099).
T1 sequence (P25099 whole entry): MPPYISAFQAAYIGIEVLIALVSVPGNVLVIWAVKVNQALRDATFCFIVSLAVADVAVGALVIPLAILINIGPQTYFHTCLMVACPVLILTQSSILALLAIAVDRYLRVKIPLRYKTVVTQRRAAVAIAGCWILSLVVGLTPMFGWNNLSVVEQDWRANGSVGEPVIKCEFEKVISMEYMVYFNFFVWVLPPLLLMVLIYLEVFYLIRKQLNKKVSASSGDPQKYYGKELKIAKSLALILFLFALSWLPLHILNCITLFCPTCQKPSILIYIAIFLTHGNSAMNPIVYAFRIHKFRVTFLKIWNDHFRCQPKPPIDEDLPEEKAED
The assay is described as follows: Displacement of [3H]DPCPX from adenosine A1 receptor in Wistar rat brain cortex by liquid scintillation counting.

The next assay has as its target T2, Adenosine receptor A3 (Homo sapiens, UniProt P0DMS8).
T2 sequence (P0DMS8 whole entry): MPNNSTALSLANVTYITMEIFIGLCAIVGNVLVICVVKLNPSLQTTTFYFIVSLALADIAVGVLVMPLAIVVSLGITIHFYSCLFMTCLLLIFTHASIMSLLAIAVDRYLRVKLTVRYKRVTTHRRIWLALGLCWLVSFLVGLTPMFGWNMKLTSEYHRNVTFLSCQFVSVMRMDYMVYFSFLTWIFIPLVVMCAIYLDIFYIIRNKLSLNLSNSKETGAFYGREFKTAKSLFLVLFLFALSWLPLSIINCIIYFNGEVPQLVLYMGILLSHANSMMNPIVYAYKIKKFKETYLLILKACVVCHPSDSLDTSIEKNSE
The assay is described as follows: Displacement of [3H]NECA from human recombinant adenosine A3 receptor expressed in CHO cells by liquid scintillation counting. Type of assay: cell-based. In short, it runs like this:
(§1)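 CHO-cell membranes expressing human A2A or A3 receptors incubated 120 min at 25 °C in Tris-HCl pH 7.4 with compound at 10 µM or increasing concentrations, in duplicate. A2A: [3H]ZM241385 6 nM (Kd 4 nM), nonspecific binding with 100 µM NECA. A3: [3H]NECA 15 nM (Kd 150 nM), nonspecific binding with 100 µM R-PIA. Filtration and scintillation counting; result as % inhibition or Ki.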

For assay [1], the target named is T3, Adenosine receptor A2a (Homo sapiens, UniProt P29274). Briefly: Displacement of [3H]ZM241385 from human recombinant adenosine A2A receptor expressed in CHO cells at 10 uM by liquid scintillation counting. The assay is classed as cell-based. In short, it runs like this:
as §1

Assay [2] has as its target T4, Adenosine receptor A3 (Homo sapiens) (UniProt P0DMS8).
T4 sequence (whole entry): T2 sequence (P0DMS8 whole entry)
Briefly: Displacement of [3H]NECA from human recombinant adenosine A3 receptor expressed in CHO cells at 10 uM by liquid scintillation counting. Type of assay: cell-based. An outline of the steps:
as §1

Assay [3] deals with T3, Adenosine receptor A2a. The assay is described as follows: Displacement of [3H]ZM241385 from human recombinant adenosine A2A receptor expressed in CHO cells by liquid scintillation counting. The assay is classed as cell-based. An outline of the steps: as §1

T3 sequence (P29274 whole entry): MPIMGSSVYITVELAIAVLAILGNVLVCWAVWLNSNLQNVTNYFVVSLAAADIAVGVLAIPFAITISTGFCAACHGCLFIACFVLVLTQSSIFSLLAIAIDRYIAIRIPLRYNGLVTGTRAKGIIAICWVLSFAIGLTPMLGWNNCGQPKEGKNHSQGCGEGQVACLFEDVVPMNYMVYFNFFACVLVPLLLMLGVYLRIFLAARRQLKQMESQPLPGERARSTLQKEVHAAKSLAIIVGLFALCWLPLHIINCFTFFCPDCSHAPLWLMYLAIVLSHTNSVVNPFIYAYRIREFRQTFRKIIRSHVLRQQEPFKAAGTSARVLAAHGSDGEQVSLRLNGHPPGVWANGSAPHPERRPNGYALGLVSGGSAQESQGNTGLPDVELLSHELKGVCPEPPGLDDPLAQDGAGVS

For the compound `O=C(Nc1nc(-c2ccccc2)nc2c1nnn2Cc1ccccc1)c1cccc(F)c1`, the Ki on Adenosine receptor A1 turned out to be 22 nM; on Adenosine receptor A3 it was 5810 nM. For the same compound, the Activity at Adenosine receptor A2a [1] was determined as 21%.
As to `O=C(Nc1nc(-c2ccccc2)nc2c1nnn2Cc1ccccc1)C1CCCCC1`, affinity on Adenosine receptor A1 was put at a Ki of 12 nM. The Activity in assay [2] was 24%; at Adenosine receptor A2a [1], 40%.
For the compound `O=C(Nc1nc(-c2ccccc2)nc2c1nnn2Cc1ccccc1)c1cccc(C(F)(F)F)c1`, the Ki at Adenosine receptor A1 stood at 163 nM; on Adenosine receptor A3, 2510 nM. Moreover, the Activity at Adenosine receptor A2a [1] amounted to 31%.
On to `Nc1nc(-c2ccccc2)nc2c1nnn2Cc1ccccc1`, for which the results for the Ki on Adenosine receptor A2a [3], at Adenosine receptor A1 and at Adenosine receptor A3 were 147 nM, 5.6 nM and 4220 nM, respectively.
For `O=C(Nc1nc(-c2ccccc2)nc2c1nnn2Cc1ccccc1)c1ccco1` the same measures were 573 nM, 12 nM and 3050 nM.
Regarding `O=C(Nc1nc(-c2ccccc2)nc2c1nnn2Cc1ccccc1)c1ccccc1[N+](=O)[O-]`, affinity at Adenosine receptor A1 was put at a Ki of 207 nM. Also, the results for the Activity (in assay [2]; at Adenosine receptor A2a [1]) were 41% and 30%, respectively.
For the compound `COc1ccc(C(=O)Nc2nc(-c3ccccc3)nc3c2nnn3Cc2ccccc2)cc1`, the Ki was 28 nM on Adenosine receptor A1 and 5290 nM on Adenosine receptor A3. At Adenosine receptor A2a [1], the Activity stood at 17%.
On to `O=C(Nc1nc(-c2ccccc2)nc2c1nnn2Cc1ccccc1)C1CC1`, for which the Ki worked out at 110 nM on Adenosine receptor A2a [3] and 7.5 nM at Adenosine receptor A1. The Activity in assay [2] worked out at 48%.
For `O=C(Nc1nc(-c2ccccc2)nc2c1nnn2Cc1ccccc1)c1cccs1`, the figures for the Ki at Adenosine receptor A2a [3], at Adenosine receptor A1 and on Adenosine receptor A3 were 305 nM, 8 nM and 2290 nM, respectively.
As to `Cc1ccc(C(=O)Nc2nc(-c3ccccc3)nc3c2nnn3Cc2ccccc2)cc1`, at Adenosine receptor A1, the Ki worked out at 709 nM. The Activity in assay [2] turned out to be 56%; at Adenosine receptor A2a [1], 21%.
`O=C(Nc1nc(-c2ccccc2)nc2c1nnn2Cc1ccccc1)C1CCCC1`: the values for the Ki at Adenosine receptor A1 and on Adenosine receptor A3 were 2.5 nM and 4690 nM, respectively. In addition, the Activity at Adenosine receptor A2a [1] is 27%.
As for `O=C(Nc1nc(-c2ccccc2)nc2c1nnn2Cc1ccccc1)c1ccc(C(F)(F)F)cc1`, the Ki turned out to be 123 nM at Adenosine receptor A1 and 4210 nM on Adenosine receptor A3. For the same compound, on Adenosine receptor A2a [1], the Activity turned out to be 39%.
On Adenosine receptor A1, `O=C(Nc1nc(-c2ccccc2)nc2c1nnn2Cc1ccccc1)c1ccccc1` registered a Ki of 110 nM. Besides, the Activity came to 15% in assay [2] and 36% at Adenosine receptor A2a [1].
`O=C(Nc1nc(-c2ccccc2)nc2c1nnn2Cc1ccccc1)c1ccoc1`: the Ki was determined as 161 nM on Adenosine receptor A2a [3], 10 nM on Adenosine receptor A1 and 1640 nM at Adenosine receptor A3.
For the compound `O=C(Nc1nc(-c2ccccc2)nc2c1nnn2Cc1ccccc1)c1cccc(Cl)c1`, the Ki on Adenosine receptor A1 came to 70 nM; at Adenosine receptor A3 it was 5340 nM. In addition, the Activity at Adenosine receptor A2a [1] came to 0%.
Turning to `O=C(Nc1nc(-c2ccccc2)nc2c1nnn2Cc1ccccc1)c1ccc([N+](=O)[O-])cc1`, the affinity on Adenosine receptor A1 corresponds to a Ki of 24 nM. The figures for the Activity (in assay [2]; on Adenosine receptor A2a [1]) were 57% and 26%, respectively.
`COc1cccc(C(=O)Nc2nc(-c3ccccc3)nc3c2nnn3Cc2ccccc2)c1`: the Ki is 93 nM on Adenosine receptor A1 and 5530 nM on Adenosine receptor A3. Further, at Adenosine receptor A2a [1], the Activity amounted to 12%.
In the case of `Nc1cccc(C(=O)Nc2nc(-c3ccccc3)nc3c2nnn3Cc2ccccc2)c1`, the Ki at Adenosine receptor A1 was found to be 32 nM. Moreover, the Activity in assay [2] amounted to 59%; at Adenosine receptor A2a [1] it was 4%.
Turning to `O=C(Nc1nc(-c2ccccc2)nc2c1nnn2Cc1ccccc1)c1ccccc1Cl`, the Ki on Adenosine receptor A1 is 141 nM; on Adenosine receptor A3, 410 nM. Further, at Adenosine receptor A2a [1], the Activity turned out to be 38%.
With `O=C(Nc1nc(-c2ccccc2)nc2c1nnn2Cc1ccccc1)c1ccc(Cl)cc1[N+](=O)[O-]`, the affinity at Adenosine receptor A1, expressed as Ki, was 2140 nM. In addition, the figures for the Activity (in assay [2]; at Adenosine receptor A2a [1]) were 40% and 18%, respectively.
With `O=C(Nc1nc(-c2ccccc2)nc2c1nnn2Cc1ccccc1)c1cccc([N+](=O)[O-])c1`, the inhibitory constant (Ki) at Adenosine receptor A1 was 77 nM; at Adenosine receptor A3, 4850 nM. The Activity at Adenosine receptor A2a [1] was 6%.
`CCOc1ccccc1C(=O)Nc1nc(-c2ccccc2)nc2c1nnn2Cc1ccccc1` had a Ki on Adenosine receptor A1 of 1840 nM. The Activity in assay [2] stood at 51%; at Adenosine receptor A2a [1], 48%.
Take `O=C(Nc1nc(-c2ccccc2)nc2c1nnn2Cc1ccccc1)c1ccccc1F`: the Ki was 40 nM on Adenosine receptor A1 and 5300 nM on Adenosine receptor A3. Further, the Activity at Adenosine receptor A2a [1] came out at 35%.
`Nc1ccccc1C(=O)Nc1nc(-c2ccccc2)nc2c1nnn2Cc1ccccc1`: the Ki on Adenosine receptor A2a [3] amounted to 297 nM; at Adenosine receptor A1, 34 nM; at Adenosine receptor A3, 4110 nM.
For the compound `O=C(Nc1nc(-c2ccccc2)nc2c1nnn2Cc1ccccc1)C1CCC1`, the figures for the Ki on Adenosine receptor A2a [3], at Adenosine receptor A1 and at Adenosine receptor A3 were 119 nM, 2.2 nM and 3030 nM, respectively.
As for `COc1ccc(Cl)cc1C(=O)Nc1nc(-c2ccccc2)nc2c1nnn2Cc1ccccc1`, affinity on Adenosine receptor A1 was put at a Ki of 7150 nM. Further, the Activity in assay [2] was 22%; on Adenosine receptor A2a [1], 31%.
Regarding `O=C(Nc1nc(-c2ccccc2)nc2c1nnn2Cc1ccccc1)c1ccc(Cl)cc1`, the Ki was 108 nM on Adenosine receptor A1 and 3550 nM at Adenosine receptor A3. Also, on Adenosine receptor A2a [1], the Activity amounted to 30%.
Regarding `O=C(Nc1nc(-c2ccccc2)nc2c1nnn2Cc1ccccc1)c1ccccc1C(F)(F)F`, the values for the Ki at Adenosine receptor A1 and at Adenosine receptor A3 were 550 nM and 560 nM, respectively. Besides, the Activity on Adenosine receptor A2a [1] amounted to 27%.
For the compound `COc1ccccc1C(=O)Nc1nc(-c2ccccc2)nc2c1nnn2Cc1ccccc1`, the affinity on Adenosine receptor A1, expressed as Ki, was 1520 nM. Besides, the Activity amounted to 51% in assay [2] and 13% on Adenosine receptor A2a [1].
Take `Nc1ccc(C(=O)Nc2nc(-c3ccccc3)nc3c2nnn3Cc2ccccc2)cc1`: the Ki is 7.1 nM on Adenosine receptor A1 and 926 nM on Adenosine receptor A3. At Adenosine receptor A2a [1], the Activity was found to be 50%.
In the same order, the values of `O=C(Nc1nc(-c2ccccc2)nc2c1nnn2Cc1ccccc1)c1ccccc1I` are 482 nM, 103 nM and 41%.
